In the library only some 3.8% were active in any assay of this set; here they are far more common.
hERG rescue: hERG rescue from dofetilide block, primary screen, cell-based, CHO-hERG, FluxOR thallium flux, dofetilide IC70. Voltage-gated inwardly rectifying potassium channel KCNH2 (Homo sapiens), Q12809. dofetilide IC70 present. activation (rescue from dofetilide block), less the hit threshold, % at 10 µM. 0.51% of 310,000 active. AID 1511, 2009;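 active means activation above the mean of controls blocked by dofetilide plus 5 SD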;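 further: thallium influx through hERG after potassium depolarization seen as dye fluorescence rise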
KCNK9 inh: KCNK9 potassium channel inhibitors, primary screen, HEK293 cells, thallium flux; Potassium channel subfamily K member 9 (Homo sapiens), Q9NPC2; FluxOR thallium flux fluorescence; hits give low values; B-score at 10 µM; 1.2% of 310,000 active; AID 488922, 2010;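 active means ratio B-score over 3 SD below the library mean, with starting fluorescence within 5 SD of its mean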;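 further: negative B-score means less thallium flux so channel inhibition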
KCNQ1 inh: inhibitors of human KCNQ1 channel, primary screen, cell-based, thallium flux, high-throughput; Potassium voltage-gated channel subfamily KQT member 1 (Homo sapiens), P51787; CHO-K1 KCNQ1, FluxOR thallium flux fluorescence; hits give high values; B-score at 10 µM; 1.3% of 310,000 active; AID 2642, 2010;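 active means compounds whose thallium flux B-score, printed positive for inhibition, exceeds three library SD while starting fluorescence stays within three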;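 further: channel opened by potassium depolarization with thallium stimulus after 20 min compound exposure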
KCNK3 block: human KCNK3 channel inhibitors, primary screen, CHO cells, FluxOR thallium flux, B-score. B-score at 10 µM. Potassium channel subfamily K member 3 (Homo sapiens), O14649. FluxOR fluorescence; hits give low values. 0.84% of 340,000 active;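 active means B-score under library mean minus 4 SD, starting fluorescence ratio at most library mean plus 5 SD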;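 further: more negative B-score means stronger inhibition of thallium flux through KCNK3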
Kir21 inh: inhibitors of mouse Kir2.1 inward-rectifier potassium channel; HEK293-Kir2.1, FluxOR thallium flux fluorescence; hits give low values; B-score at 10 µM; 0.85% of 310,000 active; AID 1672, 2009;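 active means fluorescence ratio B-score at or below minus 3 SD of library scores, with starting-brightness B-score within 2 SD, cut at about -4.2 in these data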;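 further: channel flux triggered by added potassium and thallium sulfate stimulus; B-score of peak minus minimum fluorescence over baseline after thallium stimulus; more negative B-score means stronger Kir2.1 block with less thallium influx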
Target sequence (P35561 whole entry, looked up): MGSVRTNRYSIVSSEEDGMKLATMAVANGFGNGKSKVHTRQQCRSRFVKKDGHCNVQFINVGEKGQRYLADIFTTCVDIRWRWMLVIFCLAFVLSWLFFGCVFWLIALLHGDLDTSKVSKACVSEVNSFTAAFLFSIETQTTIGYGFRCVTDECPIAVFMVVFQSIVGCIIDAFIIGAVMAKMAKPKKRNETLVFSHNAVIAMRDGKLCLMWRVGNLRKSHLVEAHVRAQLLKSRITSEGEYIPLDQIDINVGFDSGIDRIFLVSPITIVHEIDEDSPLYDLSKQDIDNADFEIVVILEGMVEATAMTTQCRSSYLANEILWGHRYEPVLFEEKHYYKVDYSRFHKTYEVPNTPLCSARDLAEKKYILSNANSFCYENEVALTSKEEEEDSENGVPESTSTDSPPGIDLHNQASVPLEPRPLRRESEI
KCNQ1 pot: potentiators or activators of KCNQ1 channel, primary screen, cell-based, thallium flux, high-throughput | Potassium voltage-gated channel subfamily KQT member 1 (Homo sapiens), P51787 | CHO-K1 KCNQ1, thallium flux FluxOR fluorescence; hits give high values | 0.35% of 310,000 active | B-score at 10 µM;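 active means fluorescence ratio B-score, a plate-corrected score, at least three library SD, with initial intensity B-score within 5 SD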
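Material: CHO-K1 cells stably expressing KCNQ1. Medium: assay buffer for compound exposure, DMSO matched across wells. Reagent: K+/Tl+ depolarizing stimulus. Compound dosing: single-concentration screen. Times: 37 °C overnight plating, 90-min dark dye load, 20-min compound pretreatment. Technique: FluxOR Tl+ flux fluorescence.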
Numbers without * were called inactive; i = inactive; / = not tested or not shown.

SMILES	hERG rescue	KCNK9 inh	KCNQ1 inh	KCNK3 block	Kir21 inh	KCNQ1 pot
C/C(=N\N=C(N)N)c1cc(Cl)ccc1Cl	-4.8	i	i	i	-5.75*	i
OC1(c2ccc(Br)cc2)CCN(Cc2cccc(Br)c2)CC1	-12.0	i	i	i	-10.9*	i
CCn1c(SCC(=O)N2CCN(c3ccccc3)CC2)nc2c(c1=O)SC(C)C2 (stereo not drawn)	-16.1	i	i	i	-1.38	i
O=S(=O)(c1ccc(Cl)cc1)N1CCCC1c1nc(-c2ccc(Cl)cc2)no1 (stereo not drawn)	-5.2	i	i	i	-1.05	i
CCc1c(C)nc(N2CCN(c3ccc(OC)cc3)CC2)[nH]c1=O	2.0	i	i	i	-1.26	i
O=C(NCCC1CC1(Cl)Cl)Nc1ccccc1 (stereo not drawn)	-3.3	i	i	i	0.88	i
COc1ccc(NC(=O)NCCCCc2ccccc2)c(OC)c1	4.6*	i	i	i	-0.8	i
N#C/C(=C\c1ccc(C#N)cc1)C(=O)N1CCCC1	-13.4	i	6*	i	-0.66	i
CCCCCCCC/C=C\CCCCCCCC(=O)O	13.1*	i	i	i	1.39	i
O=C(Nc1ccccc1Cl)C(Cl)C(=O)c1ccccc1 (stereo not drawn)	/	/	/	i	/	/
COc1ccccc1-c1nnc(C2CCN(S(=O)(=O)c3ccccc3[N+](=O)[O-])CC2)o1	-6.2	i	i	i	1.09	i
Fc1ccc(N2CCN(Cc3cnc(N4CCOCC4)s3)CC2)cc1	3.9	i	i	i	1.91	i
Cc1c(-c2ccccc2)[n+](=O)c2c(n1[O-])CCCC2	-3.9	i	i	i	-0.95	i
CN1CCN(CC#CCn2c3ccccc3c3ccccc32)CC1	-12.8	i	i	i	-7.08*	i
CCOC(=O)C1=C(C)N=c2s/c(=C/c3ccc(OCC(=O)O)cc3)c(=O)n2C1c1ccc(F)cc1 (stereo not drawn)	-5.3	i	i	i	0.87	i
COC(=O)C1=C(C)NC(=O)NC1c1ccc(-c2ccc(Cl)cc2)o1 (stereo not drawn)	-12.1	i	i	i	-0.32	i
Cc1cc(C)c(C)c(S(=O)(=O)N2CCC(C(=O)N(C)Cc3nc4ccccc4c(=O)[nH]3)CC2)c1C	/	/	/	i	/	/
CC(C)Cc1ccc(C(C)C(N)=NCCc2ccccc2)cc1 (stereo not drawn)	-21.6	i	9*	i	-7.52*	i
Cc1ccc(S(=O)(=O)N(CC(=O)Nc2cccc(N(C)S(C)(=O)=O)c2)c2ccc(Cl)c(Cl)c2)cc1	-3.6	i	10*	i	1.28	i
Cc1ccccc1NS(=O)(=O)c1cc(C(=O)NCCSC2CCCCC2)ccc1C	-6.9	-8.03*	i	i	0	i
Cc1c(O)cc2c(c1O)C(=O)CC(c1ccc(O)cc1)O2 (stereo not drawn)	-6.7	i	i	i	-0.71	i
Cc1cccc(C(=O)N2CCCC(N3CCN(c4ccccc4)CC3)C2)n1 (stereo not drawn)	-5.3	i	i	i	0.16	i
Cn1c(=O)c2c(nc(N3CCc4ccccc4C3)n2Cc2ccc(Br)cc2)n(C)c1=O	-10.9	-7*	i	i	0.22	i
Cc1nc(N2CCN(C(=O)c3ccco3)CC2)c2c3c(sc2n1)CCCC3	-14.6	i	i	i	-1.38	i
O=C(N/N=C/c1ccc([N+](=O)[O-])o1)c1cn(-c2ccccc2)nc1-c1ccc(Cl)cc1	8.3*	i	i	i	1.2	i
Cc1ccc(NC(=S)N2CCN(S(C)(=O)=O)CC2)cc1Cl	-2.0	i	i	i	2.25	i
C=CCN1C(=O)/C(=C/C=C2/N(CC)c3ccc(S(=O)(=O)N(C)C)cc3N2CC)SC1=S	-16.7	i	9*	i	-12.2	i
